In PubChem BioAssay AID651654 (Broad Institute, 2012):
Values joined by “and” are separate entries in the source; they are usually repeats but may differ in a detail not shown here. Identical values can stand only once. Among all 360,000 compounds or so, about 740 (0.21%) were called active.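 The calls were made as follows: active = mean lysis activity across replicates of at least 80%, whatever share of replicates individually reach that level; inactive = mean lysis activity below 80%.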 The sample as a whole holds a higher share of actives than the screen did. Where a structure was tested more than once in an assay, its records may differ in their call.

Assay: Cryptococcus neoformans cell lysis inducers, primary screen, AK release luminescence, single concentration (AID 651654)
Conditions: C. neoformans lysis, adenylate kinase release luminescence, 4 h; at 15 µM; stronger effect = higher value; normalised: neutral wells 0, clomiphene wells 100
In short: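 Schedule: static 4 h at 37 °C with compound, 1 h detection; system: C. neoformans cells; benchmarks: Clomiphene as positive control; buffer or medium: fresh YPD medium; measure: luminescence rise reflecting yeast cell lysis; measured by: luminescent adenylate kinase detection reagent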

| Structure (SMILES) | lysis activity |
| --- | --- |
| O=C(C[C@H]1C=C[C@H](NS(=O)(=O)c2ccc(F)cc2)[C@H](CO)O1)NCc1ccncn1 | -3.14% (inactive) |
| C[C@H](CO)N1C[C@H](C)[C@@H](CN(C)C(=O)c2cccc(F)c2)Oc2cc(-c3cncnc3)ccc2S1(=O)=O | 4.59% (inactive) and 104% (active) and -0.371% (inactive) |
| CCCNC(=O)[C@@H]1[C@@H](CO)[C@@H]2Cn3c(cccc3=O)[C@H]1N2C(=O)Nc1cc(F)ccc1F | 92.3% (active) |
| C[C@@H]1CN([C@@H](C)CO)C(=O)c2cc(NS(=O)(=O)c3cn(C)cn3)ccc2O[C@@H](C)CCCCO[C@H]1CN(C)S(=O)(=O)c1cn(C)cn1 | 1.43% (inactive) |
| CC(C)NC(=O)N(C)C[C@H]1Oc2cc(-c3cncnc3)ccc2S(=O)(=O)N([C@@H](C)CO)C[C@H]1C | -2.43% (inactive) |
| COc1ccccc1-c1ccc2n(c1=O)C[C@@H]1[C@@H](CO)[C@H](C(=O)NCc3ccccc3Cl)N[C@H]21 | -0.428% (inactive) |
| COc1ccc(NC(=O)N[C@@H]2C=C[C@H](CC(=O)NC3CCC3)O[C@@H]2CO)cc1 | -0.593% (inactive) |
| C[C@@H]1CN([C@H](C)CO)C(=O)CCCn2nncc2CO[C@@H]1CN(C)C | -1.91% (inactive) |
| Cc1ccc(S(=O)(=O)Nc2ccc3c(c2)C(=O)N([C@H](C)CO)C[C@@H](C)[C@@H](CN(C)S(C)(=O)=O)OCCCC[C@@H](C)O3)cc1 | -3.44% (inactive) |
| CNC(=O)C[C@H]1CC[C@H]2[C@H](COc3ccc(NC(=O)c4cc(C)on4)cc3C(=O)N2C)O1 | 83.7% (active) |
| Cc1noc(C)c1S(=O)(=O)Nc1ccc2c(c1)C(=O)N([C@@H](C)CO)C[C@@H](C)[C@@H](CN(C)Cc1ccccc1)OCCCC[C@H](C)O2 | 96.8% (active) |
| Cc1noc(C)c1NC(=O)Nc1ccc2c(c1)CC(=O)N([C@@H](C)CO)C[C@H](C)[C@@H](CN(C)CC1CCCCC1)O2 | 4.38% (inactive) |
| COCC(=O)Nc1ccc2c(c1)OC[C@H](C)N(C(=O)Cc1ccccn1)C[C@H](C)[C@@H](OC)CN(C)C2=O | 6.59% (inactive) |
| COCC(=O)N(C)C[C@@H]1Oc2cc(C#CCC(C)C)ccc2S(=O)(=O)N([C@@H](C)CO)C[C@@H]1C | 0.182% (inactive) |
| C[C@H](CO)N1C[C@H](C)[C@H](CN(C)C)Oc2ncc(C#Cc3ccc(F)cc3)cc2C1=O | 5.93% (inactive) and 8.34% (inactive) |
| CO[C@H]1CN(C)C(=O)c2cc(NS(=O)(=O)CC(F)(F)F)ccc2OC[C@@H](C)N(Cc2nccs2)C[C@@H]1C | 0.476% (inactive) |
| C[C@@H](NC(=O)C[C@H]1CC[C@@H](NC(=O)Cc2ccccn2)[C@@H](CO)O1)c1ccccc1 | 105% (active) |
| COc1ccccc1S(=O)(=O)N[C@@H]1CC[C@@H](CCn2cc(C3CCCCC3)nn2)O[C@H]1CO | 18.5% (inactive) |
| C[C@@H]1CN([C@@H](C)CO)C(=O)c2cccc(NC(=O)Nc3ccc(C(F)(F)F)cc3)c2O[C@@H]1CN(C)S(=O)(=O)c1ccc(F)cc1 | 28.4% (inactive) |
| Cc1noc(C)c1NC(=O)Nc1ccc2c(c1)C(=O)N([C@@H](C)CO)C[C@H](C)[C@H](CN(C)S(=O)(=O)c1ccc(Cl)cc1)O2 | 96.2% (active) |
| CO[C@@H]1CN(C)C(=O)c2ccc(NS(C)(=O)=O)cc2OC[C@@H](C)N(CC2CC2)C[C@@H]1C | 2.22% (inactive) |

| Structure (SMILES) | lysis activity |
| --- | --- |
| C[C@@H]1CN([C@@H](C)CO)C(=O)Cc2cc(NC(=O)NC3CCCCC3)ccc2O[C@H]1CN(C)C(=O)Nc1ccc(C(F)(F)F)cc1 | 51.4% (inactive) |
| CCC(=O)N(C)C[C@@H]1Oc2ncc(C#CCc3ccccc3)cc2C(=O)N([C@H](C)CO)C[C@H]1C | 1.55% (inactive) |
| CCCNC(=O)N1[C@H](CNC(=O)c2cccc(F)c2)[C@H](c2ccccc2)[C@@H]1CO | -0.391% (inactive) |
| CO[C@H]1CN(C)C(=O)c2ccc(NC(=O)C3CC3)cc2OC[C@@H](C)N(Cc2ccc(F)cc2)C[C@@H]1C | 95.3% (active) |
| CO[C@@H](CN(C)C(=O)Nc1ccc(F)cc1)[C@H](C)CN(Cc1ccccc1Cl)[C@@H](C)CO | 13.4% (inactive) |
| CCCNC(=O)N1C[C@H](C)[C@@H](OC)CN(C)C(=O)c2ccc(NS(C)(=O)=O)cc2OC[C@@H]1C | 0.827% (inactive) |
| COc1ccccc1NC(=O)N[C@H]1CC[C@H](CCn2cc(-c3cccnc3)nn2)O[C@@H]1CO | -0.992% (inactive) |
| C[C@H]1CN([C@@H](C)CO)C(=O)c2cc(NC(=O)Nc3ccc4c(c3)OCO4)ccc2O[C@@H]1CN(C)CC1CCCCC1 | 81.3% (active) |
| N#C[C@@H]1[C@@H](c2ccccc2)[C@@H](CO)N1C(=O)Cc1ccccc1 | 116% (active) |
| C[C@@H]1CN([C@@H](C)CO)S(=O)(=O)c2ccc(C#Cc3ccc(F)cc3)cc2O[C@H]1CN(C)C(=O)NC1CCCC1 | 81.9% (active) |
| CC(=O)N1[C@H](CO)[C@H](c2ccc(-c3ccccc3)cc2)[C@H]1CNC(=O)C1CC1 | 90.2% (active) |
| Cc1noc(C)c1S(=O)(=O)Nc1ccc2c(c1)CC(=O)N([C@@H](C)CO)C[C@H](C)[C@@H](CN(C)S(=O)(=O)c1cn(C)cn1)O2 | 117% (active) |
| CCC(=O)N1[C@@H]2CN(C(=O)Nc3ccc(Cl)cc3)c3ccccc3[C@@H]2[C@@H]1CO | -1.93% (inactive) |
| C[C@H](CO)N1C[C@H](C)[C@@H](CN(C)Cc2ccc(Oc3ccccc3)cc2)Oc2cc(-c3ccncc3)ccc2S1(=O)=O | -0.269% (inactive) |
| C[C@H]1CN([C@@H](C)CO)C(=O)c2ccccc2-c2ccccc2CO[C@H]1CN(C)S(=O)(=O)c1ccccc1C#N | 1.59% (inactive) |
| CCC(=O)Nc1ccc2c(c1)C(=O)N(C)C[C@H](OC)[C@H](C)CN(Cc1ccccc1F)[C@H](C)CO2 | 3.58% (inactive) |
| C[C@H](NC(=O)C[C@@H]1C=C[C@H](NC(=O)CN2CCOCC2)[C@H](CO)O1)c1ccccc1 | 131% (active) |
| Cc1ccc(OCC(=O)NC(C)c2ccccc2)cc1C (stereo unspecified) | 204% (active) |
| C[C@@H]1CN([C@H](C)CO)C(=O)c2cc(NC(=O)CCCCCC(=O)Nc3ccccc3N)ccc2O[C@@H]1CN(C)Cc1ccncc1 | 0.608% (inactive) |
| C[C@@H]1CN([C@H](C)CO)C(=O)Cc2cc(NC(=O)Nc3cccc4ccccc34)ccc2O[C@@H]1CN(C)Cc1ccc(C(=O)O)cc1 | 105% (active) |
| C/C=C/c1ccc2c(c1)O[C@@H](CN(C)C(=O)NC1CCCC1)[C@@H](C)CN([C@H](C)CO)S2(=O)=O | -13.9% (inactive) |

| Structure (SMILES) | lysis activity |
| --- | --- |
| C[C@H]1CN([C@@H](C)CO)C(=O)c2cc(NS(=O)(=O)c3cn(C)cn3)ccc2O[C@H]1CN(C)CC1CCCCC1 | -5.59% (inactive) |
| CNC[C@H]1Oc2cc(C#Cc3ccccn3)ccc2S(=O)(=O)N([C@H](C)CO)C[C@@H]1C | -3.09% (inactive) |
| CCCNC(=O)N1[C@@H]2Cn3c(ccc(-c4ccc(OC)cc4)c3=O)[C@H]1[C@@H](C(=O)NC1CCC1)[C@@H]2CO | 0.95% (inactive) |
| C[C@H]1CN([C@@H](C)CO)C(=O)c2cc(NC(=O)Cn3cnnn3)ccc2O[C@H]1CN(C)Cc1ccc(C(=O)O)cc1 | -7.7% (inactive) |
| COCC(=O)Nc1ccc2c(c1)OC[C@H](C)N(C(=O)c1ccccn1)C[C@@H](C)[C@H](OC)CN(C)C2=O | 0.52% (inactive) |
| C[C@@H]1CN([C@H](C)CO)C(=O)Cc2cc(NC(=O)Nc3cccc4ccccc34)ccc2O[C@@H]1CN(C)Cc1ccc(C(F)(F)F)cc1 | 0.378% (inactive) |
| C[C@@H]1CN([C@H](C)CO)S(=O)(=O)c2ccc(C3=CCCC3)cc2O[C@H]1CN(C)C(=O)c1ccccc1 | 2.54% (inactive) |
| CCCC(=O)Nc1ccc2c(c1)C(=O)N(C)[C@@H]1CC[C@H](CC(=O)Nc3cn(C)nc3C)O[C@H]1CO2 | 6.15% (inactive) |
| C[C@@H]1CN([C@@H](C)CO)C(=O)Cc2cc(NS(=O)(=O)c3cccs3)ccc2O[C@@H]1CN(C)S(=O)(=O)c1ccc(F)cc1 | -1.3% (inactive) |
| COc1ccc(CN2[C@@H](CO)[C@@H]3c4ccccc4N(C(=O)Nc4ccccc4)C[C@@H]32)cc1 | 0.269% (inactive) |
| CO[C@H]1CN(C)C(=O)c2cc(NC(=O)C3CC3)ccc2OC[C@@H](C)N(Cc2cc(F)ccc2F)C[C@H]1C | 0.743% (inactive) |
| CCC(=O)N1[C@@H]2c3ccc(-c4cccnc4)c(=O)n3C[C@H]1[C@H](CO)[C@H]2C(=O)N1CCc2ccccc2C1 | -6.94% (inactive) |
| CO[C@@H](CN(C)C(=O)c1cnccn1)[C@@H](C)CN([C@@H](C)CO)S(=O)(=O)c1ccc(F)cc1 | 59.1% (inactive) |
| CC(=O)N1[C@H](CO)[C@@H](c2ccc(-c3ccc(F)cc3)cc2)[C@H]1CNC(=O)C1CC1 | -1.15% (inactive) |
| CO[C@H]1CN(C)C(=O)c2ccc(NC(=O)Cc3ccccc3)cc2OC[C@@H](C)N(C(C)=O)C[C@H]1C | 69.9% (inactive) |
| C[C@@H]1CN([C@H](C)CO)C(=O)c2cc(NS(=O)(=O)c3cn(C)cn3)ccc2O[C@@H](C)CCCCO[C@H]1CN(C)C | 109% (active) |
| CCCN(C)C[C@@H]1OCCCC[C@H](C)Oc2ccc(NS(=O)(=O)c3ccc(C)cc3)cc2C(=O)N([C@H](C)CO)C[C@@H]1C | 98.4% (active) |
| O=C(C[C@@H]1C[C@H]2c3cc(NC(=O)Nc4ccccc4)ccc3O[C@H]2[C@@H](CO)O1)NCc1cccnc1 | -4.19% (inactive) |
| Cc1ccc(-c2cnc3c(c2)C(=O)N([C@@H](C)CO)C[C@H](C)[C@H](CN(C)C(=O)c2cccnc2)O3)cc1 | -0.96% (inactive) |
